# According to ChEMBL document CHEMBL1671752, “Genotypic characterization of UL23 thymidine kinase and UL30 DNA polymerase of clinical isolates of herpes simplex virus: natural polymorphism and mutations associated with resistance to antivirals” (Antimicrob Agents Chemother, 2010):
# Assays:
# Human alphaherpesvirus 2 [1] = test: Antiviral activity against Herpes simplex virus 2 isolate 16 harboring D137Stop mutations in thymidine kinase and A9T, P15S, L60P mutations in DNA polymerase infected in african green monkey Vero cells by plaque reduction assay; format: functional, organism-based; settings: Human alphaherpesvirus 2, isolate 16, Vero
# Summary of the method: (§1)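 EC50 by plaque reduction assay in Vero cells against acyclovir and foscarnet. Vero cells grown in RPMI 1640 with 2% fetal bovine serum, 2 mM glutamine, 20 μg/ml vancomycin and 20 μg/ml amikacin. KOS (HSV-1) and gHSV2 (HSV-2) run as susceptible controls in each assay. […] HSV type confirmed by immunofluorescence with type-specific monoclonal antibodies.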
# Human alphaherpesvirus 1 [2] = test: Antiviral activity against Herpes simplex virus 1 isolate 3 harboring N23S, K36E, R89Q, A265T, Y53D mutations in thymidine kinase and S33G, A330R, V905M, E1005K mutations in DNA polymerase infected in african green monkey Vero cells by plaque reduction assay; format: functional, organism-based; settings: Human alphaherpesvirus 1, isolate 3, Vero; summary of the method: as §1
# Human alphaherpesvirus 2 [3] = test: Antiviral activity against Herpes simplex virus 2 isolate 22 harboring G39E, N78D, L140F, +1G 439-440 = Stop 229 mutations in thymidine kinase and A9T, P15S, L60P, E678G, Y823C mutations in DNA polymerase infected in african green monkey Vero cells by plaque reduction assay; format: functional, organism-based; settings: Human alphaherpesvirus 2, isolate 22, Vero; summary of the method: as §1
# Human alphaherpesvirus 2 [4] = test: Antiviral activity against Herpes simplex virus 2 isolate 23 harboring G39E, N78D, L140F, +1G 439-440 = Stop 229 mutations in thymidine kinase and A9T, P15S, L60P, I291V mutations in DNA polymerase infected in african green monkey Vero cells by plaque reduction assay; format: functional, organism-based; settings: Human alphaherpesvirus 2, isolate 23, Vero; summary of the method: as §1
# Human alphaherpesvirus 1 [5] = test: Antiviral activity against Herpes simplex virus 1 isolate 5 harboring N23S, K36E, A192V, G251C, A265T, V267L, P268T, -1G 856 = frameshift mutations in thymidine kinase and A330R, V905M, T1208A, H98Y mutations in DNA polymerase infected in african green monkey Vero cells by plaque reduction assay; format: functional, organism-based; settings: Human alphaherpesvirus 1, isolate 5, Vero; summary of the method: as §1
# Human alphaherpesvirus 1 [6] = test: Antiviral activity against Herpes simplex virus 1 isolate 2 harboring C6G, N23S, K36E, R41H, A192V, A265T, L170P mutations in thymidine kinase and S33G, A330R, V905M, T1208A mutations in DNA polymerase infected in african green monkey Vero cells by plaque reduction assay; settings: Human alphaherpesvirus 1, isolate 2, Vero
# Human alphaherpesvirus 2 [7] = test: Antiviral activity against Herpes simplex virus 2 isolate 24 harboring G39E, -1G 440 = Stop 229 mutations in thymidine kinase and A9T, P15S, L60P, E139K, H837R mutations in DNA polymerase infected in african green monkey Vero cells by plaque reduction assay; format: functional, organism-based; settings: Human alphaherpesvirus 2, isolate 24, Vero; summary of the method: as §1
# Human alphaherpesvirus 2 [8] = test: Antiviral activity against Herpes simplex virus 2 isolate 21 harboring G39E, N78D, L140F, -1C 452 = Stop 183 mutations in thymidine kinase and P15S, L60P, E678G mutations in DNA polymerase infected in african green monkey Vero cells by plaque reduction assay; format: functional, organism-based; settings: Human alphaherpesvirus 2, isolate 21, Vero; summary of the method: as §1
# Human alphaherpesvirus 1 [9] = test: Antiviral activity against Herpes simplex virus 1 isolate 10 harboring N23S, K36E, R89Q, A265T C336Y mutations in thymidine kinase and S33G, A330R, V905M mutations in DNA polymerase infected in african green monkey Vero cells by plaque reduction assay; format: functional, organism-based; settings: Human alphaherpesvirus 1, isolate 10, Vero; summary of the method: as §1
# Human alphaherpesvirus 1 [10] = test: Antiviral activity against Herpes simplex virus 1 isolate 4 harboring N23S, K36E -1C 553 = frameshift mutations in thymidine kinase and S33G, A330R, A899V, L1188F mutations in DNA polymerase infected in african green monkey Vero cells by plaque reduction assay; format: functional, organism-based; settings: Human alphaherpesvirus 1, isolate 4, Vero; summary of the method: as §1
# Human alphaherpesvirus 2 [11] = test: Antiviral activity against Herpes simplex virus 2 isolate 15 harboring R221H mutations in thymidine kinase and A9T, P15S, L60P mutations in DNA polymerase infected in african green monkey Vero cells by plaque reduction assay; format: functional, organism-based; settings: Human alphaherpesvirus 2, isolate 15, Vero; summary of the method: as §1
# Human alphaherpesvirus 1 [12] = test: Antiviral activity against Herpes simplex virus 1 isolate 1 harboring C6G N23S K36E L42P G240E A265T and A207P mutations in thymidine kinase and S33G, A330R, N425T, V905M mutations in DNA polymerase infected in african green monkey Vero cells by plaque reduction assay; format: functional, organism-based; settings: Human alphaherpesvirus 1, isolate 1, Vero; summary of the method: as §1
# Human alphaherpesvirus 1 [13] = test: Antiviral activity against Herpes simplex virus 1 isolate 8 harboring N23S, K36E, R89Q, +1G 437-438 = Stop 228 mutations in thymidine kinase and A330R, P875S, V905M, P1124H, T1208A mutations in DNA polymerase infected in african green monkey Vero cells by plaque reduction assay; format: functional, organism-based; settings: Human alphaherpesvirus 1, isolate 8, Vero; summary of the method: as §1
# Human alphaherpesvirus 2 [14] = test: Antiviral activity against Herpes simplex virus 2 isolate 17 harboring G39E, N78D Q222Stop mutations in thymidine kinase and A9T, P15S, L60P, T801P mutations in DNA polymerase infected in african green monkey Vero cells by plaque reduction assay; format: functional, organism-based; settings: Human alphaherpesvirus 2, isolate 17, Vero; summary of the method: as §1
# Human alphaherpesvirus 2 [15] = test: Antiviral activity against Herpes simplex virus 2 isolate 25 harboring I101S mutations in thymidine kinase and D785N, V544A mutations in DNA polymerase infected in african green monkey Vero cells by plaque reduction assay; format: functional, organism-based; settings: Human alphaherpesvirus 2, isolate 25, Vero; summary of the method: as §1
# Human alphaherpesvirus 2 [16] = test: Antiviral activity against Herpes simplex virus 2 isolate 12 harboring G39E, N78D, L140F, S66P, A72S mutations in thymidine kinase and A9T, P15S, L60P mutations in DNA polymerase infected in african green monkey Vero cells by plaque reduction assay; format: functional, organism-based; settings: Human alphaherpesvirus 2, isolate 12, Vero; summary of the method: as §1
# Human alphaherpesvirus 1 [17] = test: Antiviral activity against Herpes simplex virus 1 isolate 7 harboring N23S, K36E, R89Q, +1C 464-465 = Stop 228 mutations in thymidine kinase and S33G, A330R, P1124H, T1208A, A870G mutations in DNA polymerase infected in african green monkey Vero cells by plaque reduction assay; format: functional, organism-based; settings: Human alphaherpesvirus 1, isolate 7, Vero; summary of the method: as §1
# Human alphaherpesvirus 2 [18] = test: Antiviral activity against Herpes simplex virus 2 isolate 20 harboring G39E, -1C 467 = Stop 183 mutations in thymidine kinase and A9T, P15S, L60P, E139K, T801P mutations in DNA polymerase infected in african green monkey Vero cells by plaque reduction assay; format: functional, organism-based; settings: Human alphaherpesvirus 2, isolate 20, Vero; summary of the method: as §1
# Human alphaherpesvirus 2 [19] = test: Antiviral activity against Herpes simplex virus 2 isolate 19 harboring G39E, +2G 439-440 = Stop 184 mutations in thymidine kinase and A9T, P15S, L60P, del, DGDE683-686 mutations in DNA polymerase infected in african green monkey Vero cells by plaque reduction assay; format: functional, organism-based; settings: Human alphaherpesvirus 2, isolate 19, Vero; summary of the method: as §1
# Human alphaherpesvirus 1 [20] = test: Antiviral activity against Herpes simplex virus 1 isolate 6 harboring N23S, K36E, R89Q, +1G 437-438 = Stop 225 mutations in thymidine kinase and S33G, A330R, A646T, S1123L, P1124H, T1208A, R1229I mutations in DNA polymerase infected in african green monkey Vero cells by plaque reduction assay; format: functional, organism-based; settings: Human alphaherpesvirus 1, isolate 6, Vero; summary of the method: as §1
# Human alphaherpesvirus 1 [21] = test: Antiviral activity against Herpes simplex virus 1 isolate 9 harboring N23S, K36E, R89Q, +1G 437-438 = Stop 228 mutations in thymidine kinase and S33G, A330R, V905M, A1203T, T1208A mutations in DNA polymerase infected in african green monkey Vero cells by plaque reduction assay; format: functional, organism-based; settings: Human alphaherpesvirus 1, isolate 9, Vero; summary of the method: as §1
# Human alphaherpesvirus 2 [22] = test: Antiviral activity against Herpes simplex virus 2 isolate 18 harboring A27T, G39E, N78D, -1C 556 = Stop 263, S29A mutations in thymidine kinase and A9T, P15S, L60P, E678G, del, DD676-677 mutations in DNA polymerase infected in african green monkey Vero cells by plaque reduction assay; format: functional, organism-based; settings: Human alphaherpesvirus 2, isolate 18, Vero; summary of the method: as §1
# Human alphaherpesvirus 2 [23] = test: Antiviral activity against Herpes simplex virus 2 isolate 13 harboring, M183I mutations in thymidine kinase and A9T, P15S, R41H, L60P, E139K, A232T mutations in DNA polymerase infected in african green monkey Vero cells by plaque reduction assay; format: functional, organism-based; settings: Human alphaherpesvirus 2, isolate 13, Vero; summary of the method: as §1
# Human alphaherpesvirus 1 [24] = test: Antiviral activity against Herpes simplex virus 1 isolate 11 harboring N23S, K36E, G251C, A265T, P268T, R176W mutations in thymidine kinase and S33G, A330R, P1124H, T1208A, S724N, V117L, L267M mutations in DNA polymerase infected in african green monkey Vero cells by plaque reduction assay; format: functional, organism-based; settings: Human alphaherpesvirus 1, isolate 11, Vero; summary of the method: as §1
# Human alphaherpesvirus 2 [25] = test: Antiviral activity against Herpes simplex virus 2 isolate 14 harboring G39E, N78D, M70R mutations in thymidine kinase and A724V mutations in DNA polymerase infected in african green monkey Vero cells by plaque reduction assay; format: functional, organism-based; settings: Human alphaherpesvirus 2, isolate 14, Vero; summary of the method: as §1
Compound,EC50 (Human alphaherpesvirus 2 [1]) [µM],EC50 (Human alphaherpesvirus 1 [2]) [µM],EC50 (Human alphaherpesvirus 2 [3]) [µM],EC50 (Human alphaherpesvirus 2 [4]) [µM],EC50 (Human alphaherpesvirus 1 [5]) [µM],EC50 (Human alphaherpesvirus 1 [6]) [µM],EC50 (Human alphaherpesvirus 2 [7]) [µM],EC50 (Human alphaherpesvirus 2 [8]) [µM],EC50 (Human alphaherpesvirus 1 [9]) [µM],EC50 (Human alphaherpesvirus 1 [10]) [µM],EC50 (Human alphaherpesvirus 2 [11]) [µM],EC50 (Human alphaherpesvirus 1 [12]) [µM],EC50 (Human alphaherpesvirus 1 [13]) [µM],EC50 (Human alphaherpesvirus 2 [14]) [µM],EC50 (Human alphaherpesvirus 2 [15]) [µM],EC50 (Human alphaherpesvirus 2 [16]) [µM],EC50 (Human alphaherpesvirus 1 [17]) [µM],EC50 (Human alphaherpesvirus 2 [18]) [µM],EC50 (Human alphaherpesvirus 2 [19]) [µM],EC50 (Human alphaherpesvirus 1 [20]) [µM],also measured
O=C(O)P(=O)(O)O [FOSCARNET],< 66,< 66,76,< 66,< 66,< 66,< 66,89,< 66,< 66,99,< 66,< 66,< 66,145,< 66,< 66,< 66,< 66,< 66,EC50 (Human alphaherpesvirus 1 [21]): 106 µM; EC50 (Human alphaherpesvirus 2 [22]): < 66 µM; EC50 (Human alphaherpesvirus 2 [23]): < 66 µM; EC50 (Human alphaherpesvirus 1 [24]): 644 µM; EC50 (Human alphaherpesvirus 2 [25]): 92 µM
Nc1nc2c(ncn2COCCO)c(=O)[nH]1 [ACYCLOVIR],> 50,35,> 50,> 50,16,11,> 50,> 50,22,16,11,> 50,10,> 50,42,43,31,> 50,> 50,26,EC50 (Human alphaherpesvirus 1 [21]): > 50 µM; EC50 (Human alphaherpesvirus 2 [22]): 18 µM; EC50 (Human alphaherpesvirus 2 [23]): 33 µM; EC50 (Human alphaherpesvirus 1 [24]): > 50 µM; EC50 (Human alphaherpesvirus 2 [25]): 24 µM
